Values after ≈ are worked out from the molar mass of the structure shown.
What was measured:
[1] = Antioxidant activity assessed as nitric oxide radical scavenging activity at 100 ug/ml (reference value: 25.8 to 41.6 %); type: functional; conditions: dose 100.0 µg/ml
How it was run: (§1)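 Nitric oxide radical scavenging was tested at 0, 25, 50, 75 and 100 µg/ml of compound.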

Bacteria = assay: Antibacterial activity against ESBL-producing bacteria assessed as bacterial growth inhibition; type: functional
How it was run: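 Values are minimum inhibitory concentrations (MIC) in µg/mL, determined at an outside microbiology laboratory.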

Aspergillus niger = assay: Antifungal activity against Aspergillus niger MTCC 282 assessed as fungal growth inhibition; type: functional
[2] = Antioxidant activity assessed as nitric oxide radical scavenging activity at 75 ug/ml (reference value: 25.8 to 41.6 %); type: functional; conditions: dose 75.0 µg/ml; how it was run: as §1
[3] = Antioxidant activity assessed as hydrogen peroxide radical scavenging activity at 75 ug/ml (reference value: 23.6 to 43.1 %); type: functional; conditions: dose 75.0 µg/ml
How it was run: (§2)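 Hydrogen peroxide scavenging was measured across a compound series of 0, 25, 50, 75 and 100 µg/ml.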

[4] = Antioxidant activity assessed as DPPH radical scavenging activity at 50 ug/ml (reference value: 22 to 40.2 %); type: functional; conditions: dose 50.0 µg/ml
How it was run: (§3)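 DPPH radical scavenging was measured at 0, 25, 50, 75 and 100 µg/ml of each compound. Ascorbic acid was the reference.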

[5] = Antioxidant activity assessed as hydrogen peroxide radical scavenging activity at 100 ug/ml (reference value: 23.6 to 43.1 %); type: functional; conditions: dose 100.0 µg/ml; how it was run: as §2
Pseudomonas aeruginosa = assay: Antibacterial activity against Pseudomonas aeruginosa MTCC 1688 assessed as bacterial growth inhibition; type: functional
[6] = Antioxidant activity assessed as DPPH radical scavenging activity at 25 ug/ml (reference value: 22 to 40.2 %); type: functional; conditions: dose 25.0 µg/ml; how it was run: as §3
[7] = Antioxidant activity assessed as DPPH radical scavenging activity at 75 ug/ml (reference value: 22 to 40.2 %); type: functional; conditions: dose 75.0 µg/ml; how it was run: as §3
Enterococcus = assay: Antibacterial activity against vancomycin-resistant Enterococcus assessed as inhibition of bacterial growth; type: functional
How it was run: (§4)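 Growth inhibition of the drug-resistant strain was read out as the minimum inhibitory concentration (MIC), reported in µg/mL. The same protocol was also run on an ESBL strain.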

[8] = Antioxidant activity assessed as DPPH radical scavenging activity at 100 ug/ml (reference value: 22 to 40.2 %); type: functional; conditions: dose 100.0 µg/ml; how it was run: as §3
[9] = Antioxidant activity assessed as hydrogen peroxide radical scavenging activity at 50 ug/ml (reference value: 23.6 to 43.1 %); type: functional; conditions: dose 50.0 µg/ml; how it was run: as §2
Staphylococcus aureus [10] = assay: Antibacterial activity against methicillin-resistant Staphylococcus aureus assessed as inhibition of bacterial growth; type: functional; how it was run: as §4
Plasmodium falciparum = assay: Antimalarial activity against Plasmodium falciparum assessed as parasite growth inhibition; type: functional, organism-based
[11] = Antioxidant activity assessed as nitric oxide radical scavenging activity at 50 ug/ml (reference value: 25.8 to 41.6 %); type: functional; conditions: dose 50.0 µg/ml; how it was run: as §1
Candida albicans = assay: Antifungal activity against Candida albicans MTCC 227 assessed as fungal growth inhibition; type: functional
Escherichia coli = assay: Antibacterial activity against Escherichia coli MTCC 443 assessed as bacterial growth inhibition; type: functional
[12] = Antioxidant activity assessed as nitric oxide radical scavenging activity at 25 ug/ml (reference value: 25.8 to 41.6 %); type: functional; conditions: dose 25.0 µg/ml; how it was run: as §1
[13] = Antioxidant activity assessed as hydrogen peroxide radical scavenging activity at 25 ug/ml (reference value: 23.6 to 43.1 %); type: functional; conditions: dose 25.0 µg/ml; how it was run: as §2
Streptococcus pyogenes = assay: Antibacterial activity against Streptococcus pyogenes MTCC 442 assessed as bacterial growth inhibition; type: functional
[14] = system: Mycobacterium tuberculosis; assay: Antibacterial activity against Mycobacterium tuberculosis H37Rv assessed as bacterial growth inhibition; type: functional
Staphylococcus aureus [15] = assay: Antibacterial activity against Staphylococcus aureus MTCC 96 assessed as bacterial growth inhibition; type: functional
Aspergillus clavatus = assay: Antifungal activity against Aspergillus clavatus MTCC 1323 assessed as fungal growth inhibition; type: functional

| Compound | Activity [1] [%] | MIC (Bacteria) [µg/mL] | MFC (Aspergillus niger) [µg/mL] | Activity [2] [%] | Activity [3] [%] | Activity [4] [%] | Activity [5] [%] | MIC (Pseudomonas aeruginosa) [µg/mL] | Activity [6] [%] | Activity [7] [%] | MIC (Enterococcus) [µg/mL] | Activity [8] [%] | Activity [9] [%] | IC50 (Plasmodium falciparum) [µg/mL] | MFC (Candida albicans) [µg/mL] | MIC (Escherichia coli) [µg/mL] | MIC (Streptococcus pyogenes) [µg/mL] | MIC [14] [µg/mL] | MIC (Staphylococcus aureus [15]) [µg/mL] | MFC (Aspergillus clavatus) [µg/mL] | further results |
| --- | --- | --- | --- | --- | --- | --- | --- | --- | --- | --- | --- | --- | --- | --- | --- | --- | --- | --- | --- | --- | --- |
| CC(=O)c1c(C)nc(SCC(=O)Nc2ccc(OCc3ccc(Cl)cc3)cc2)n1-c1ccccc1 | 88.4 | 125 (≈ 247 µM) | 500 (≈ 988 µM) | 76.9 | 67.3 | 68.2 | 79.6 | 25 (≈ 49.4 µM) | 52.1 | 76 | 100 (≈ 198 µM) | 84.7 | 59.4 | 1.45 (≈ 2.87 µM) | > 1000 | 100 (≈ 198 µM) | 62.5 (≈ 124 µM) | 12.5 (≈ 24.7 µM) | 250 (≈ 494 µM) | 500 (≈ 988 µM) | MIC (Staphylococcus aureus [10]): 100 µg/mL (≈ 198 µM); Activity [11]: 61.4%; Activity [12]: 49.5%; Activity [13]: 42.6% |
| CC(=O)c1c(C)nc(SCC(=O)Nc2ccc(OC(=O)c3ccco3)cc2)n1-c1ccc(Br)cc1 | 86.7 | 250 (≈ 451 µM) | 500 (≈ 902 µM) | 75.8 | 79 | 57.1 | 86.5 | 250 (≈ 451 µM) | 43.2 | 64.8 | 250 (≈ 451 µM) | 88.7 | 68.7 | 1.18 (≈ 2.13 µM) | 1000 (≈ 1800 µM) | 100 (≈ 180 µM) | 250 (≈ 451 µM) | 25 (≈ 45.1 µM) | 100 (≈ 180 µM) | 500 (≈ 902 µM) | MIC (Staphylococcus aureus [10]): 100 µg/mL (≈ 180 µM); Activity [11]: 65.3%; Activity [12]: 49.3%; Activity [13]: 51.7% |
| NNC(=O)c1ccncc1 [ISONIAZID] |  |  |  |  |  |  |  |  |  |  |  |  |  |  |  |  |  | 0.2 (≈ 1.46 µM) |  |  |  |
| COc1ccc(-n2c(SCC(=O)Nc3ccc(OCc4ccc(F)cc4)cc3)nc(C)c2C(C)=O)cc1 | 90.5 | 25 (≈ 48.1 µM) | 500 (≈ 962 µM) | 81.4 | 79.8 | 54.2 | 84.3 | 25 (≈ 48.1 µM) | 31.6 | 67.2 | 100 (≈ 192 µM) | 84.3 | 68.1 | 1.4 (≈ 2.69 µM) | 500 (≈ 962 µM) | 12.5 (≈ 24.1 µM) | 100 (≈ 192 µM) | 50 (≈ 96.2 µM) | 100 (≈ 192 µM) | 500 (≈ 962 µM) | MIC (Staphylococcus aureus [10]): 125 µg/mL (≈ 241 µM); Activity [11]: 63.4%; Activity [12]: 45.8%; Activity [13]: 54% |
| COC1=CC(=O)C[C@@H](C)[C@]12Oc1c(Cl)c(OC)cc(OC)c1C2=O [GRISEOFULVIN] |  |  | 100 (≈ 283 µM) |  |  |  |  |  |  |  |  |  |  |  | 500 (≈ 1420 µM) |  |  |  |  | 100 (≈ 283 µM) |  |
| NYSTATIN |  |  | 100 |  |  |  |  |  |  |  |  |  |  |  | 100 |  |  |  |  | 100 |  |
| O=C(N[C@H](CO)[C@H](O)c1ccc([N+](=O)[O-])cc1)C(Cl)Cl [CHLORAMPHENICOL] |  |  |  |  |  |  |  | 50 (≈ 155 µM) |  |  |  |  |  |  |  | 50 (≈ 155 µM) | 50 (≈ 155 µM) |  | 50 (≈ 155 µM) |  |  |
| CC1(C)S[C@@H]2[C@H](NC(=O)[C@H](N)c3ccccc3)C(=O)N2[C@H]1C(=O)O [AMPICILLIN] |  |  |  |  |  |  |  | 100 (≈ 286 µM) |  |  |  |  |  |  |  | 100 (≈ 286 µM) | 100 (≈ 286 µM) |  | 250 (≈ 715 µM) |  |  |
| C=C[C@H]1CN2CC[C@H]1C[C@H]2[C@H](O)c1ccnc2ccc(OC)cc12 [QUININE] |  |  |  |  |  |  |  |  |  |  |  |  |  | 0.268 (≈ 0.826 µM) |  |  |  |  |  |  |  |
